The values below come from ChEMBL document CHEMBL2321650, “Novel HldE-K inhibitors leading to attenuated Gram negative bacterial virulence” (J Med Chem, 2013).

For series [1], the system named is Escherichia coli. Kind of series: Antimicrobial activity against wild type Escherichia coli O18:K1:H7 after overnight incubation. In kind it is functional. The essentials:
(§1)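 Broth microdilution MIC in cation-adjusted MHB, final inoculum 5 × 10⁵ CFU/mL from early-to-log preculture; serial compound dilutions in 2% DMSO, overnight at 35 °C, growth scored visually. Each strain tested with and without erythromycin (1 μg/mL for K12 ΔacrAB ΔtolC, 8 μg/mL for K1 wild type, 1 μg/mL for K1 ΔtolC).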

For series [2], the system named is Escherichia coli. Kind of series: Antimicrobial activity against hldE-deficient Escherichia coli O18:K1:H7 after overnight incubation. In kind it is functional.
Series [3] has as its system Escherichia coli. In words: Antimicrobial activity against acrAB, tolC-deficient Escherichia coli str. K-12 substr. MG1655 after overnight incubation in absence of erythromycin. The series is classed as functional. The essentials: as §1
Series [4] in a line: Inhibition of Neisseria meningitidis 2C43 hldE-K expressed in Escherichia coli BL21 using beta-heptose 7-phosphate as substrate incubated for 30 mins prior to substrate addition measured after 30 mins by luminescence assay. The essentials:
(§2)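 HldE kinase luminescence assay as for E. coli, with enzyme at 20 nM for K. pneumoniae, 20 nM for N. meningitidis and 10 nM for S. marcescens. Heptose 7-phosphate and ATP each at 0.2 μM; 30 min preincubation and 30 min reaction at room temperature.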

Series [5] concerns Escherichia coli. In words: Antimicrobial activity against tolC-deficient Escherichia coli O18:K1:H7 after overnight incubation in absence of erythromycin. In kind it is functional. The essentials:
as §1

Series [6] can be described thus: Inhibition of Escherichia coli O18:K1 C7 hldE-K expressed in Escherichia coli BL21 using beta-heptose 7-phosphate as substrate incubated for 30 mins prior to substrate addition measured after 30 mins by luminescence assay. The essentials: (§3)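 E. coli HldE (His-tagged, IPTG-induced, Ni-NTA-purified), 3 nM, preincubated 30 min at room temperature with inhibitor in Hepes pH 7.5, MnCl₂, KCl, 0.012% Triton-X100, DTT, MBP. Reaction with 0.2 μM heptose 7-phosphate and 0.2 μM ATP, 30 min at room temperature. Remaining ATP read by luciferase/luciferin luminescence; 6−10 concentrations fitted to a Langmuir model for IC50.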

Series [7] can be described thus: Inhibition of Escherichia coli O18:K1 C7 ribokinase expressed in Escherichia coli BL21 using D-ribose as substrate incubated for 30 mins prior to substrate addition measured after 30 mins by luminescence assay. The essentials: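 Ribokinase run as the HldE kinase assay: purified E. coli ribokinase at 0.6 nM, 3 μM D-ribose, 3 μM ATP. Inhibitor preincubated 30 min, reaction run 30 min at room temperature, luciferase luminescence read-out, IC50 from 6−10 concentrations.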

Another series has as its system Klebsiella pneumoniae. Kind of series: Inhibition of Klebsiella pneumoniae ATCC 700603 hldE-K expressed in Escherichia coli BL21 using beta-heptose 7-phosphate as substrate incubated for 30 mins prior to substrate addition measured after 30 mins by luminescence assay. The following applies: ATCC 700603, BL21. The essentials:
as §2

The test system of series [8] is Escherichia coli. Kind of series: Antimicrobial activity against acrAB, tolC-deficient Escherichia coli str. K-12 substr. MG1655 after overnight incubation in presence of erythromycin. In kind it is functional. The essentials:
as §1

A short description of series [9]: Inhibition of Serratia marcescens NEM017811 hldE-K expressed in Escherichia coli BL21 using beta-heptose 7-phosphate as substrate incubated for 30 mins prior to substrate addition measured after 30 mins by luminescence assay. The essentials:
as §2

The subject of series [10] is Escherichia coli. In words: Antimicrobial activity against tolC-deficient Escherichia coli O18:K1:H7 after overnight incubation in presence of erythromycin. In kind it is functional. The essentials: as §1
Series [11] has as its system Escherichia coli. Kind of series: Inhibition of Escherichia coli O18:K1 C7 hldE-K expressed in Escherichia coli BL21 using D-manno-heptose 7-phosphate as substrate incubated for 30 mins prior to substrate addition measured after 30 mins by luminescence assay. The essentials: as §3
Series [12] can be described thus: Competitive reversible inhibition of Escherichia coli O18:K1 C7 hldE-K expressed in Escherichia coli BL21 using D-manno-heptose 7-phosphate as substrate incubated for 30 mins prior to substrate addition measured after 30 mins by double reciprocal plot analysis in presence of ATP. The essentials: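 ATP competition on E. coli HldE-K at 2 μM D-manno-heptose 7-phosphate with varied ATP. Initial velocities read by luciferase luminescence and analysed as a double reciprocal plot of 1/v versus 1/[ATP].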

The test system of series [13] is Escherichia coli. In words: Inhibition of Escherichia coli O18:K1 C7 hldE-K expressed in Escherichia coli BL21 using beta-heptose 7-phosphate as substrate incubated for 30 mins prior to substrate addition measured after 30 mins by luminescence assay in presence of Triton-X 100. The essentials:
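E. coli HldE kinase luminescence assay with Triton-X100 at 100 μM to 1 mM added to test for promiscuous, aggregation-type inhibition. Otherwise 3 nM enzyme, 30 min inhibitor preincubation, and 30 min reaction with heptose 7-phosphate and ATP at room temperature.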

In the next series the test system is HepG2. Kind of series: Cytotoxicity against human HepG2 cells after overnight incubation by one cell proliferation assay. In kind it is cell-based. The essentials: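 HepG2 cells at 2 × 10⁴ per well in EMEM with 10% FBS, grown overnight at 37 °C in 5% CO₂. Medium then replaced by compound dilutions in medium with 2% DMSO for overnight incubation. Viability read by CellTiter Aqueous One MTS absorbance at 490 nm.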

Series [14] concerns Escherichia coli. In words: Antimicrobial activity against acrAB, tolC-deficient Escherichia coli str. K-12 substr. MG1655 after 18 to 22 hrs. In kind it is functional.
Series [15] concerns Escherichia coli. Kind of series: Antimicrobial activity against tolC-deficient Escherichia coli O18:K1:H7 assessed as inhibition of LPS synthesis at 16 ug/mL after 5 hrs by silver staining-based electrophoretic analysis. In kind it is functional, organism-based. The essentials:
(§4)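 Exponential LB cultures diluted to 5 × 10⁵ CFU/mL, incubated with compound (from water/DMSO 50/50) at 37 °C about 5 h to OD 0.2−0.4. OD-normalized pellets were PBS-washed, SDS-denatured at 95−100 °C, proteinase K-treated 1 h at 55 °C, and run on 16% SDS-PAGE with silver staining. The lowest dose yielding Re-LPS was recorded.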

Series [16] concerns Escherichia coli. In words: Antimicrobial activity against acrAB, tolC-deficient Escherichia coli str. K-12 substr. MG1655 assessed as inhibition of LPS synthesis at 2 ug/mL after 5 hrs by silver staining-based electrophoretic analysis. In kind it is functional. The essentials: as §4

≈ marks a conversion by molar mass, not a printed value. Calls of active or inactive are those of the source. No cut-off for these calls is given here.

One may read the MIC as the lowest concentration found to suppress growth. As for `CO[C@@H]1[C@@H](OC(N)=O)[C@@H](O)[C@H](Oc2ccc3c(O)c(NC(=O)c4ccc(O)c(CC=C(C)C)c4)c(=O)oc3c2C)OC1(C)C` [NOVOBIOCIN], the results for the MIC in the series on Escherichia coli [1] and with Escherichia coli [2] were 32 µg/mL (≈ 52.2 µM) and 0.5 µg/mL (≈ 0.816 µM), respectively.
One may read the IC50 as the concentration that inhibits the measured activity by half. Read a high IC50 as lower potency. As for `COc1ccc2sc(CNc3nncc(-c4c(Cl)cccc4Cl)n3)nc2c1`, the MIC with Escherichia coli [3], in the series with Escherichia coli [5], with Escherichia coli [8] and in the series with Escherichia coli [10] was over 32 µg/mL throughout. Further, the IC50 in series [4] is 13000 nM; in [6], 130 nM; in series [7] it was over 300000 nM; in the series with Klebsiella pneumoniae it was 2300 nM; in [9], 1200 nM.
Regarding `CC[C@H]1OC(=O)[C@H](C)C(=O)[C@H](C)[C@@H](O[C@@H]2O[C@H](C)C[C@H](N(C)C)[C@H]2O)[C@](C)(OC)C[C@@H](C)C(=O)[C@H](C)[C@H]2N(CCCCn3cnc(-c4cccnc4)c3)C(=O)O[C@]12C` [TELITHROMYCIN], the MIC with Escherichia coli [1] amounted to 8 µg/mL (≈ 9.85 µM); against Escherichia coli [2] it was 0.25 µg/mL (≈ 0.308 µM).
The term Ki denotes the dissociation constant of the complex between target and ligand, obtained from inhibition or displacement. For `COc1cccc(OC)c1-c1cnnc(NCc2nc3ccccc3s2)n1`, the inhibition result with Escherichia coli [11] and in the series with Escherichia coli [13] was “Active” each time. Further, in series [6], inhibition was half-maximal at 2000 nM (IC50). Further, the Ki in [12] worked out at 2500 nM.
With `COc1ccc2sc(CNc3nncc(-c4c(C)cccc4O)n3)nc2c1`, the MIC was over 32 µg/mL with Escherichia coli [3], over 32 µg/mL in the series with Escherichia coli [5], 8 µg/mL in the series on Escherichia coli [8] and over 32 µg/mL with Escherichia coli [10]. For the same compound, the IC50 was 9800 nM in [4]; 69 nM in [6]; over 300000 nM in series [7]; 430 nM in the series on Klebsiella pneumoniae; 160 nM in series [9].
Turning to `O=C(O)COc1ccc2sc(CNc3nncc(-c4c(Cl)cccc4Cl)n3)nc2c1`, the MIC in the series with Escherichia coli [3] was over 32 µg/mL; against Escherichia coli [5], over 32 µg/mL; in the series with Escherichia coli [8] it was 32 µg/mL; with Escherichia coli [10], over 32 µg/mL. Moreover, the IC50 is 1800 nM in series [4]; 19 nM in [6]; over 300000 nM in series [7]; 100 nM with Klebsiella pneumoniae; 41 nM in [9].
In the case of `CO[C@H]1/C=C/O[C@@]2(C)Oc3c(C)c(O)c4c(O)c(c(/C=N/N5CCN(C)CC5)c(O)c4c3C2=O)NC(=O)/C(C)=C\C=C\[C@H](C)[C@H](O)[C@@H](C)[C@@H](O)[C@@H](C)[C@H](OC(C)=O)[C@@H]1C` [RIFAMPIN], the MIC in the series on Escherichia coli [1] amounted to 8 µg/mL (≈ 9.72 µM); with Escherichia coli [2], 0.125 µg/mL (≈ 0.152 µM).
In the case of `Oc1ccc2sc(CNc3nncc(-c4c(O)ccc5ccccc45)n3)nc2c1`, the minimal inhibitory concentration (MIC) is 2 µg/mL (≈ 4.98 µM) in the series with Escherichia coli [3], over 32 µg/mL in the series on Escherichia coli [5], 0.063 µg/mL with Escherichia coli [8] and 2 µg/mL in the series on Escherichia coli [10]. For the same compound, the IC50 in series [4] was 1300 nM; in series [6], 20 nM; in [7], over 300000 nM; in the series on Klebsiella pneumoniae, 85 nM; in series [9] it was 41 nM. Also, the Activity in the series on HepG2 stood at 20 µg/mL.
`CC[C@H]1OC(=O)[C@H](C)[C@@H](O[C@H]2C[C@@](C)(OC)[C@@H](O)[C@H](C)O2)[C@H](C)[C@@H](O[C@@H]2O[C@H](C)C[C@H](N(C)C)[C@H]2O)[C@](C)(O)C[C@@H](C)C(=O)[C@H](C)[C@@H](O)[C@]1(C)O` [ERYTHROMYCIN]: the MIC stood at 32 µg/mL (≈ 43.6 µM) against Escherichia coli [1] and 0.5 µg/mL (≈ 0.681 µM) against Escherichia coli [2].
In the case of `O=C(COc1ccc2sc(CNc3nncc(-c4c(Cl)cccc4Cl)n3)nc2c1)NCCO`, the MIC was over 32 µg/mL with Escherichia coli [14]; over 32 µg/mL against Escherichia coli [3]; over 32 µg/mL in the series with Escherichia coli [5]; 2 µg/mL in the series on Escherichia coli [8]; 16 µg/mL in the series with Escherichia coli [10]. The IC50 in series [4] was 1900 nM; in series [6], 49 nM; in series [7] it was over 300000 nM; with Klebsiella pneumoniae it was 150 nM; in [9] it was 76 nM. The inhibition result in the series with Escherichia coli [15] and in the series with Escherichia coli [16] was “Active” throughout. For the same compound, the Activity in the series on HepG2 is over 32 µg/mL.
